From ChEMBL document CHEMBL5303300, “EUbOPEN Chemogenomics Library - Multiplex” (2023)
Values joined by “and” are separate entries in the source; they are usually repeats but may differ in a detail not shown here. Equal entries are not always repeated.

Assays:
[1] = test system: HEK-293T; assay: Multiplex assay against HEK293T; format: toxicity, cell-based; conditions: human, number of replicates 2
Method in brief: (§1)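 Cells were classed with CellPathfinder machine-learning gating, first as Hoechst high-intensity objects or normal cells, then (normal cells) as healthy, pyknosed or fragmented nuclei, and finally (pyknosed cells) as mitotic or apoptotic. Staining of live cells at seeding used Hoechst33342, BioTracker Green Microtubule Cytoskeleton Dye, MitoTracker Red and Annexin V Alexa Fluor 680, with imaging on a CQ1 microscope at 37°C and 5% CO2 after compound addition. Tubulin, mitochondrial-mass and membrane-permeability phenotypes are per cents of healthy-nucleus cells.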

[2] = test system: U2OS; assay: Multiplex assay against U2OS; format: toxicity, cell-based; conditions: human, number of replicates 2; method in brief: as §1
[3] = 24 h, 1 µM, compound concentration 1 uM
[4] = 24 h, 10 µM, compound concentration 10 uM
[5] = 48 h, 1 µM, compound concentration 1 uM
[6] = 48 h, 10 µM, compound concentration 10 uM
[7] = 12 h, 1 µM, compound concentration 1 uM
[8] = 12 h, 10 µM, compound concentration 10 uM

SMILES: O=C1NC(=NCc2cccs2)SC1=Cc1ccc2ncccc2c1
- Population Hoechst High Intensity Objects (%) [1, 3]: 8%
- Population Membrane Permeable-Phenotype (%) [1, 3]: 3% and 2%
- Population Mitochondria Different-Phenotype (%) [1, 3]: 3% and 5%
- Population Mitotic Cells (%) [1, 3]: 59% and 68%
- Population Normal (%) [1, 3]: 91%
- Population Pyknosed Nuclei (%) [1, 3]: 9% and 6%
- Population Tubulin-Different-Phenotype (%) [1, 3]: 19% and 30%
- Total Cell Count [1, 3]: 1066 and 1062
- Population Apoptotic (%) [1, 4]: 63% and 77%
- Population Fragmented Nuclei (%) [1, 4]: 2%
- Population Healthy Nuclei (%) [1, 4]: 91% and 93%
- Population Hoechst High Intensity Objects (%) [1, 4]: 6% and 5%
- Population Membrane Permeable-Phenotype (%) [1, 4]: 2% and 1%
- Population Mitochondria Different-Phenotype (%) [1, 4]: 9% and 12%
- Population Mitotic Cells (%) [1, 4]: 36% and 22%
- Population Normal (%) [1, 4]: 93% and 94%
- Population Pyknosed Nuclei (%) [1, 4]: 5% and 4%
- Population Tubulin-Different-Phenotype (%) [1, 4]: 57% and 55%
- Total Cell Count [1, 4]: 699 and 690
- Population Apoptotic (%) [1, 5]: 14% and 11%
- Population Fragmented Nuclei (%) [1, 5]: 16% and 10%
- Population Healthy Nuclei (%) [1, 5]: 80% and 86%
- Population Hoechst High Intensity Objects (%) [1, 5]: 9% and 10%
- Population Membrane Permeable-Phenotype (%) [1, 5]: 5%
- Population Mitochondria Different-Phenotype (%) [1, 5]: 0% and 1%
- Population Mitotic Cells (%) [1, 5]: 85% and 88%
- Population Normal (%) [1, 5]: 90% and 89%
- Population Pyknosed Nuclei (%) [1, 5]: 3%
- Population Tubulin-Different-Phenotype (%) [1, 5]: 9% and 14%
- Total Cell Count [1, 5]: 2821 and 2321
- Population Apoptotic (%) [1, 6]: 45% and 59%
- Population Fragmented Nuclei (%) [1, 6]: 8% and 7%
- Population Healthy Nuclei (%) [1, 6]: 87% and 89%
- Population Hoechst High Intensity Objects (%) [1, 6]: 8% and 7%
- Population Membrane Permeable-Phenotype (%) [1, 6]: 2% and 0%
- Population Mitochondria Different-Phenotype (%) [1, 6]: 3% and 5%
- Population Mitotic Cells (%) [1, 6]: 54% and 40%
- Population Normal (%) [1, 6]: 91% and 92%
- Population Pyknosed Nuclei (%) [1, 6]: 3%
- Population Tubulin-Different-Phenotype (%) [1, 6]: 21% and 26%
- Total Cell Count [1, 6]: 740 and 737
- Population Apoptotic (%) [2, 7]: 100% and 60%
- Population Healthy Nuclei (%) [2, 7]: 68% and 89%
- Population Hoechst High Intensity Objects (%) [2, 7]: 0%
- Population Membrane Permeable-Phenotype (%) [2, 7]: 0% and 1%
- Population Mitochondria Different-Phenotype (%) [2, 7]: 0% and 1%
- Population Normal (%) [2, 7]: 100%
- Population Pyknosed Nuclei (%) [2, 7]: 9% and 6%
- Population Tubulin-Different-Phenotype (%) [2, 7]: 59% and 88%
- Population Apoptotic (%) [2, 8]: 71% and 81%
- Population Healthy Nuclei (%) [2, 8]: 57% and 85%
- Population Hoechst High Intensity Objects (%) [2, 8]: 0%
- Population Membrane Permeable-Phenotype (%) [2, 8]: 5% and 7%
- Population Mitochondria Different-Phenotype (%) [2, 8]: 0% and 4%
- Population Mitotic Cells (%) [2, 8]: 28% and 18%
- Population Normal (%) [2, 8]: 100%
- Population Pyknosed Nuclei (%) [2, 8]: 21% and 8%
- Population Tubulin-Different-Phenotype (%) [2, 8]: 31% and 33%
- Population Apoptotic (%) [2, 3]: 63% and 61%
- Population Fragmented Nuclei (%) [2, 3]: 11% and 4%
- Population Healthy Nuclei (%) [2, 3]: 66% and 89%
- Population Hoechst High Intensity Objects (%) [2, 3]: 0%
- Population Membrane Permeable-Phenotype (%) [2, 3]: 5% and 0%
- Population Mitochondria Different-Phenotype (%) [2, 3]: 0%
- Population Mitotic Cells (%) [2, 3]: 36% and 38%
- Population Normal (%) [2, 3]: 100%
- Population Tubulin-Different-Phenotype (%) [2, 3]: 67% and 82%
- Population Apoptotic (%) [2, 4]: 100% and 75%
- Population Healthy Nuclei (%) [2, 4]: 56% and 79%
- Population Hoechst High Intensity Objects (%) [2, 4]: 0%
- Population Membrane Permeable-Phenotype (%) [2, 4]: 0% and 3%
- Population Mitochondria Different-Phenotype (%) [2, 4]: 0% and 4%
- Population Mitotic Cells (%) [2, 4]: 0% and 25%
- Population Normal (%) [2, 4]: 100%
- Population Pyknosed Nuclei (%) [2, 4]: 26% and 15%
- Population Tubulin-Different-Phenotype (%) [2, 4]: 26% and 41%
- Population Apoptotic (%) [2, 5]: 92% and 73%
- Population Healthy Nuclei (%) [2, 5]: 57% and 88%
- Population Hoechst High Intensity Objects (%) [2, 5]: 0%
- Population Membrane Permeable-Phenotype (%) [2, 5]: 4% and 2%
- Population Mitochondria Different-Phenotype (%) [2, 5]: 0%
- Population Normal (%) [2, 5]: 100%
- Population Tubulin-Different-Phenotype (%) [2, 5]: 70% and 90%
- Population Apoptotic (%) [2, 6]: 84%
- Population Fragmented Nuclei (%) [2, 6]: 17% and 12%
- Population Healthy Nuclei (%) [2, 6]: 36% and 60%
- Population Hoechst High Intensity Objects (%) [2, 6]: 2% and 0%
- Population Membrane Permeable-Phenotype (%) [2, 6]: 6% and 4%
- Population Mitotic Cells (%) [2, 6]: 15%
- Population Normal (%) [2, 6]: 97% and 100%
- Population Pyknosed Nuclei (%) [2, 6]: 46% and 26%
- Population Tubulin-Different-Phenotype (%) [2, 6]: 60% and 55%
